The values that follow come from PubChem BioAssay AID2237 (Johns Hopkins Ion Channel Center, 2010).

Out of some 310,000 compounds screened, about 1,500 (0.48%) were called active.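 The calls were made as follows: active = B-score above 5 SD of library B-scores, and initial fluorescence ratio not above library mean plus 5 SD; inactive = the rest.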 The list comes from a sample in which actives are over-represented; it also holds similar structures and randomly drawn compounds.

Sequence of Short transient receptor potential channel 4 (Mus musculus) (Q9QUQ5 whole entry, looked up): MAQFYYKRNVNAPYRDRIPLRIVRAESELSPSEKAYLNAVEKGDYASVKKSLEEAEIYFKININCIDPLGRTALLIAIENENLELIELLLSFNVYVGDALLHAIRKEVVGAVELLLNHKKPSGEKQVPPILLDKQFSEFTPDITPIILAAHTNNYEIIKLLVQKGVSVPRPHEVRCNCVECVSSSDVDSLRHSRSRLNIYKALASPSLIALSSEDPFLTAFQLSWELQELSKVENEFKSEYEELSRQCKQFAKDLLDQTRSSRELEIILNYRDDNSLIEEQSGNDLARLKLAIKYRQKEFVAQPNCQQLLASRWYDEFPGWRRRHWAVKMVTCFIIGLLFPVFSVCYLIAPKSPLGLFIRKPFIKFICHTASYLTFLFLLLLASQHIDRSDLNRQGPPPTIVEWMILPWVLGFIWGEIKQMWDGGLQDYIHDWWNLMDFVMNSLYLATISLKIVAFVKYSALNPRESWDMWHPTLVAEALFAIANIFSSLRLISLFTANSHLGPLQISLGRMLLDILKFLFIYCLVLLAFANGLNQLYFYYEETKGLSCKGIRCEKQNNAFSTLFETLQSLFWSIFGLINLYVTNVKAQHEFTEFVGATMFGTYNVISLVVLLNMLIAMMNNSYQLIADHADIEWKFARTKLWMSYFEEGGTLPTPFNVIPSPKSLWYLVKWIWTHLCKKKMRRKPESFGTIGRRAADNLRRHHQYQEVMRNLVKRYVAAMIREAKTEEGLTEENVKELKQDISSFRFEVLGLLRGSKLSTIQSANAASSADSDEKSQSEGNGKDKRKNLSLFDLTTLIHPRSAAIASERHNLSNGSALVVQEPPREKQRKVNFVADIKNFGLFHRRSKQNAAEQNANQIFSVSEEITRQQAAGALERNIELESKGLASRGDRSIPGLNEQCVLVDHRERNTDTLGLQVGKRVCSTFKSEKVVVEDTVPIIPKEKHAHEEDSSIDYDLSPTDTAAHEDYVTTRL

The assay deals with Short transient receptor potential channel 4 (Mus musculus) (UniProt Q9QUQ5). Kind of assay: TRPC4 cation channel opening, calcium rise – Fluo4 calcium, HEK293 TRPC4beta/mu-opioid cells, primary screen (AID 2237).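 As to B-score: positive B-score marks a calcium rise read as TRPC4 activation.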 Particulars: Fluo4 calcium fluorescence, at 10 µM; stronger effect = higher value. The gist of the method: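 system = HEK293 cells stably co-expressing mouse TRPC4beta and mu-opioid receptor | schedule = Fluo4 dye loading 45 min at room temperature, 110 s recording | measure = B-scored integrated calcium fluorescence ratio | signal = Fluo4 calcium-sensitive dye fluorescence, kinetic, 1 Hz baseline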
For `COC(=O)C1=C(c2cc3ccccc3s2)C[C@@H]2CC[C@H]1N2C(=O)NCCO`, the B-score is 72 (active). Regarding `CCN1CCN(c2nc3c(c(=O)[nH]2)CCC3)CC1`, the B-score entry was “inactive”. `c1ccc2sc(N3CCNCC3)nc2c1`: the B-score was 173 (active).

Turning to `CC(=O)N(C1=NCCCS1)c1ccccc1F`, the B-score is 44 (active). With `COC(=O)C1=C(c2cc3ccccc3s2)C[C@@H]2CC[C@H]1N2C(=O)NC(C)C`, the B-score result was “inactive”. With `O=c1c2ccccc2nc(-c2ccc(Cl)cc2Cl)n1-c1ccncc1`, the B-score entry is “inactive”.

On to `Cn1c(C(=O)N2CCC(C(=O)N3CCC4(CC3)OCCO4)CC2)cc2sccc21`, for which the B-score entry is “inactive”. Regarding `COc1ccc(N=Cc2c(O)n(C)c(=O)[nH]c2=O)cc1`, the B-score result was “inactive”. On to `CCCCC(=O)N/N=C/c1c(O)n(CCC2=CCCCC2)c(=O)[nH]c1=O`, for which the B-score result was “inactive”. The same measure for `Cc1nc2ccccn2c1P(=S)(N1CCCCC1)N1CCCCC1`: 87 (active). For the compound `c1ccc(CCNC2CCCCCC2)cc1`, the B-score result was “inactive”.

For `C[N+]1(C)CCOC(O)(c2ccc(-c3ccc(C4(O)C[N+](C)(C)CCO4)cc3)cc2)C1` (stereo not given), the B-score entry was “inactive”.

For the compound `CCCCC(=O)N/N=C/c1c(O)n(CC)c(=S)n(CC)c1=O`, the B-score was 103 (active). For `CCN(CC)C(=O)c1ccc(NC(=O)c2cc(-n3cnnc3)ccc2Cl)cc1`, the B-score entry was “inactive”. `O=C1NC(=O)C(C/C=C/c2ccccc2)C(=O)N1`: the B-score result was “inactive”. In the case of `CCCCC(=O)N/N=C/c1c(O)n(-c2ccccc2)c(=O)[nH]c1=O`, the B-score entry was “inactive”. Regarding `c1cncc(CNCCc2c[nH]c3ccccc23)c1`, the B-score entry was “inactive”. As for `COC(=O)C1=C(c2ccccc2)C[C@@H]2CC[C@H]1N2C(=O)N1CCCCC1`, the B-score result is “inactive”. Consider `CC(=C1C(=O)c2ccccc2C1=O)N1CCN(CCN=Cc2c(O)n(C)c(=O)n(C)c2=O)CC1`, for which the B-score result is “inactive”. Consider `CN(C)CCN(CC1CCCN(Cc2ccccc2F)C1)C(=O)Cc1ccc(F)c(F)c1` (stereo not given), for which the B-score entry is “inactive”. For the compound `C/C(=N/O)c1ccc2ccc3ccccc3c2c1`, the B-score result was “inactive”. In the case of `COc1ccccc1C1=NCc2nnc(CSC)n2-c2ccc(Cl)cc21`, the B-score result was “inactive”. `COc1ccc(CNCCc2c[nH]c3ccccc23)cc1OC`: the B-score is 88 (active).

With `CCC1(C)CC(CCNCc2ccc(N(C)C)cc2)(c2ccc(F)cc2)CCO1` (stereo not given), the B-score is 114 (active). As to `Cc1ccc(CN2CCCC(C(=O)c3ccc4c(c3)OCO4)C2)cc1C` (stereo not given), the B-score result is “inactive”. For `CN(C)C(=O)Oc1ccc(NC(=O)N2CCOCC2)cc1` the value was “inactive”; for `Cc1ccc(Cn2nnnc2CN2CCC(n3nnc4ccccc43)CC2)cc1`, “inactive”. In the case of `CCN(CC)CCOC(=O)c1cc2cc(COC)ccc2o1`, the B-score entry is “inactive”. The same measure for `O=C(c1cc2nc(-c3ccccc3)cc(-c3ccccc3)n2n1)N1CCC2(CC1)OCCO2`: “inactive”; for `COc1ccc(CNCCc2ccc3c(c2)OCO3)c(OC)c1OC`: “inactive”; for `COc1ccc(C(=O)C2CCCN(Cc3ccc(C)s3)C2)cc1OC` (stereo not given): “inactive”. The same measure for `CSc1ccc(C(=O)C2CCCN(Cc3ccn[nH]3)C2)cc1` (stereo not given): 52 (active); for `CC(=NC1CCN(Cc2ccccc2)CC1)c1c(O)n(C)c(=O)n(C)c1=O`: “inactive”; for `CC1C2Cn3c(nc4ccccc43)C1N(C)O2` (stereo not given): “inactive”. For `c1ccc(CCN2CCC3(CC2)OCCO3)cc1` the value was “inactive”. Turning to `c1ccc2sc(C3CCCNC3)nc2c1` (stereo not given), the B-score was 159 (active).

For `Cc1ccnc(-n2c(C)cc(/C=C3\C(=O)NC(=S)N(C)C3=O)c2C)c1`, the B-score result is “inactive”. Turning to `C=CCN1C(=O)C2(C(C(=O)OCC)=C(N)Oc3c2c(=O)oc2ccccc32)c2ccccc21` (stereo not given), the B-score result is “inactive”. Consider `N#Cc1ccc(Cn2cc(C(=O)c3ccco3)c3ccccc32)cc1`, for which the B-score result was “inactive”. On to `COc1ccc2c(c1O)-c1cccc3c1[C@@H](C2)N(C)CC3`, for which the B-score entry was “inactive”. The same measure for `Cc1nc2ccccc2c(=O)n1-c1ccc(Cl)cc1Cl`: “inactive”; for `COc1cc(OC)cc(C2(C#N)CCN(C)CC2)c1`: “inactive”; for `COC(=O)C1=C(c2cc3ccccc3s2)C[C@@H]2CC[C@H]1N2C(=O)NCc1cccc2ccccc12`: “inactive”.

Consider `CCCCCCCCCCCCn1ccc(=N)cc1`, for which the B-score entry was “inactive”. As to `COc1ccccc1N=C1SCCCN1C`, the B-score result was “inactive”.
